Experimental data published in PMC10548181 (RSC Advances, 2023).

Legend:
[1] = test system: HCT-116 (human colorectal carcinoma); assay: MTT anti-proliferative assay on HCT-116; assay type: cell-based; details: HCT-116, 48 h, read-out: IC50 (μM) ± SD HCT-116
In short: (§1)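 Cells grown at 37 °C in humidified 5% CO2 and seeded at 5 × 10^4 per well. Exposed 48 h at 37 °C to a concentration series of test compound, or doxorubicin as positive control, in serum-free medium with DMSO. MTT solution (2.5 mg ml−1) added for 4 h, formazan dissolved in DMSO, absorbance read at 590 nm. Viability taken as percent of untreated control; technical triplicate, three biological replicates, mean ± SD; IC50 by probit analysis.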

[2] = test system: human liver carcinoma (HepG-2); assay: MTT anti-proliferative assay on HepG-2; assay type: cell-based; details: HepG2, 48 h, read-out: IC50 (μM) ± SD HepG-2, MTT, 48 h, HepG-2
In short: as §1

[3] = test system: MCF-7 (human breast adenocarcinoma); assay: MTT anti-proliferative assay on MCF-7; assay type: cell-based; details: MCF7, 48 h, read-out: IC50 (μM) ± SD MCF-7, MTT, 48 h, MCF-7
In short: as §1

[4] = target: PI3Kβ (p110β/p85α) (Homo sapiens, UniProt P42338); assay: In vitro PI3K activity assay; assay type: biochemical
PI3Kβ (p110β/p85α), sequence (P42338 whole entry): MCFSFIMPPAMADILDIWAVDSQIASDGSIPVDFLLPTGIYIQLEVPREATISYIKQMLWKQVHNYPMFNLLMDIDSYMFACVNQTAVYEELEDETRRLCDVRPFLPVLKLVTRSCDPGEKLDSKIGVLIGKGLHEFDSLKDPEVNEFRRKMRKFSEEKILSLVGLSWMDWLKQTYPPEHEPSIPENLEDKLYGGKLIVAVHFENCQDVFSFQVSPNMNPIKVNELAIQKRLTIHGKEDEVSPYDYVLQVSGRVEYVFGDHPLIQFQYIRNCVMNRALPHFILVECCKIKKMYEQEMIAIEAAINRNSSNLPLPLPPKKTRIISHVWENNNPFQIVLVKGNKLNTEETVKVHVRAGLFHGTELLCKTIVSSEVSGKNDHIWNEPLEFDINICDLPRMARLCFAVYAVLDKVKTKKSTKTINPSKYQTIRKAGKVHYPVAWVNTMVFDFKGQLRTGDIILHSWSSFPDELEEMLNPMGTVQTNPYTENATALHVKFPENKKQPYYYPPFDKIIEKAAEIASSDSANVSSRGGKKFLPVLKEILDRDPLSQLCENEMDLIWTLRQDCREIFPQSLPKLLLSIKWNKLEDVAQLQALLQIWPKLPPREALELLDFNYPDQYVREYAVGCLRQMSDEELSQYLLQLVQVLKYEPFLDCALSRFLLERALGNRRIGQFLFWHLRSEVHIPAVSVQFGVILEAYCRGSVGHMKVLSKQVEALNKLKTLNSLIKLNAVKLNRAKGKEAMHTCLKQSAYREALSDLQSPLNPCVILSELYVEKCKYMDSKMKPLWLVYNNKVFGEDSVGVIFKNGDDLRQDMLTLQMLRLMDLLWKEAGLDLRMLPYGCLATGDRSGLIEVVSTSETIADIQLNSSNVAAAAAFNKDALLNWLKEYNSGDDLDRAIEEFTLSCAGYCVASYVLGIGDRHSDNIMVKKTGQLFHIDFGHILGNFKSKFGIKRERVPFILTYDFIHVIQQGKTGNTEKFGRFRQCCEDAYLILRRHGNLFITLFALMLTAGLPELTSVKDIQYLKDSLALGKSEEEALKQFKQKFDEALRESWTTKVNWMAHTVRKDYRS
PI3Kβ (p110β/p85α), sequence (P27986 whole entry partner): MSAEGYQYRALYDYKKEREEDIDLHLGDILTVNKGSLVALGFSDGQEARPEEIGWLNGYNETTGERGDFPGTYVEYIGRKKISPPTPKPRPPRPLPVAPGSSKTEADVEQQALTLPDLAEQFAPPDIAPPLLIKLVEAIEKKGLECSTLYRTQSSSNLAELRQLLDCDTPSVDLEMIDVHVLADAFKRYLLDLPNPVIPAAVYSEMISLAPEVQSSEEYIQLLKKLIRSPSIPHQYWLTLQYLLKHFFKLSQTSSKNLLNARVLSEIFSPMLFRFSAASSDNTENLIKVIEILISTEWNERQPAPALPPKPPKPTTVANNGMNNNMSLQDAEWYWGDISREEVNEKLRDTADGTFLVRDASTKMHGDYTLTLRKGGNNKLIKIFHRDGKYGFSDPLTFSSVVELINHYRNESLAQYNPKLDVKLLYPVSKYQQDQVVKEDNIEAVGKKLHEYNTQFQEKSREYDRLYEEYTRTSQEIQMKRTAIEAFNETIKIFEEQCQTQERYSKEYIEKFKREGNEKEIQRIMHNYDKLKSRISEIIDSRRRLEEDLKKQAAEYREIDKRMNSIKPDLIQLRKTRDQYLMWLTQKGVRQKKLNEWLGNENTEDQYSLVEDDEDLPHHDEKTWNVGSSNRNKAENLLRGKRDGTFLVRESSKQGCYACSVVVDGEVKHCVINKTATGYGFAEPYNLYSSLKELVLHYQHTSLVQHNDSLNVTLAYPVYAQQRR

[5] = target: mTOR (Homo sapiens, UniProt P42345); assay: In vitro m-TOR activity assay; assay type: biochemical
[6] = target: EGFR (Homo sapiens, UniProt P00533); assay: In vitro EGFR kinase activity assay; assay type: biochemical
EGFR, sequence (P00533 25-1210): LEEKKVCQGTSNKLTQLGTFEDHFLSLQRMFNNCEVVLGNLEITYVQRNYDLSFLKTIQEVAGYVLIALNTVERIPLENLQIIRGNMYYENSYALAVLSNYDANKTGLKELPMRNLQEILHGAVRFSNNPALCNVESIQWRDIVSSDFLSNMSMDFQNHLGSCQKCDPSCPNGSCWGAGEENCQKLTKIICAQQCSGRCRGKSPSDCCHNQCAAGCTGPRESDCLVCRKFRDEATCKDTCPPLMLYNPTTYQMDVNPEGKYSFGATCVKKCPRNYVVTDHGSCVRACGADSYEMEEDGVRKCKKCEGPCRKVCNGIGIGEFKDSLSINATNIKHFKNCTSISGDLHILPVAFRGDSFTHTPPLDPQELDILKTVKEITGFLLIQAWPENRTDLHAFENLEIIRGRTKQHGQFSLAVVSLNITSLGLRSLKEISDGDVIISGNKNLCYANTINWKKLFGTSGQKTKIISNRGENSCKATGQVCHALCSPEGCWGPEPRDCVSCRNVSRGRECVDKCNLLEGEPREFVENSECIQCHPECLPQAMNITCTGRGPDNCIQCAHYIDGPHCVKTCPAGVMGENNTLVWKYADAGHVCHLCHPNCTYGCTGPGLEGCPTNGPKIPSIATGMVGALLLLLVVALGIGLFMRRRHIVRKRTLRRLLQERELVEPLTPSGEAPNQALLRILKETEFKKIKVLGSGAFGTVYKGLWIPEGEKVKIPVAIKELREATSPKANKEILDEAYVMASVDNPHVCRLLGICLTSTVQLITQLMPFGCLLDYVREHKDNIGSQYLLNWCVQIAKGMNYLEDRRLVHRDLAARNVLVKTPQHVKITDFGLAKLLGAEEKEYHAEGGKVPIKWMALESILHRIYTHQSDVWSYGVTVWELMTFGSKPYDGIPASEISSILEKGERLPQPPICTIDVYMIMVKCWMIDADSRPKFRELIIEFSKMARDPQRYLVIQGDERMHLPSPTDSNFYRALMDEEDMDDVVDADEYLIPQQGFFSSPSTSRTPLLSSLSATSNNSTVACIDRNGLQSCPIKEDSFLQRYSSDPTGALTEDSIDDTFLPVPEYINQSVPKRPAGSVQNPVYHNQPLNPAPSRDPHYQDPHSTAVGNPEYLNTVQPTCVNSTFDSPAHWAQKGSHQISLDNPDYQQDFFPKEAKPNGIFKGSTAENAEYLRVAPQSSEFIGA

[7] = test system: MCF-7 cells; assay: Apoptosis assay; assay type: cell-based, human
[8] = test system: MCF-7 cells; assay: Cell cycle analysis; assay type: cell-based, human
In short: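 MCF-7 cells seeded at 8 × 10^4, held overnight at 37 °C with 5% CO2, then treated 48 h with test compound. Pelleted at 300 g for 5 min and fixed in 70% ethanol on ice for 15 min. Flow cytometry run within 1 h of staining.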

Row | SMILES | IC50 [1] | IC50 [2] | IC50 [3] | IC50 [4] | IC50 [5] | IC50 [6] | effect on apoptosis [7] | effect on cell cycle progression [8]
1 | CC(=NN=c1scc(C)n1C)c1c(O)c2ccccc2oc1=O [Compound 3b, 3-{1-[(3,4-Dimethyl-3H-thiazol-2-ylidene)-hydrazono]-ethyl}-4-hydroxy-2H-chromen-2-one] | 27.2 ± 2.9 µM | 46.1 ± 3.7 µM | 34.9 ± 3.1 µM | – | – | – | – | –
2 | CC(=NN=c1[nH]c(C)c(N=Nc2ccc(C)cc2)s1)c1c(O)c2ccccc2oc1=O [Compound 9d, 3-{1-[(4-Methyl-5-(4-tolyl)azo-3H-thiazol-2-ylidene)-hydrazono]-ethyl}-4-hydroxy-2H-chromen-2-one] | 45.6 ± 4.2 µM | 57.2 ± 4.6 µM | 26.3 ± 2.5 µM | – | – | – | – | –
3 | CC(=NN=C1NC(=O)C(C)S1)c1c(O)c2ccccc2oc1=O (centres unmarked) [Compound 8a, 5-Methyl-2-{[1-(4-hydroxy-2-oxo-2H-chromen-3-yl)-ethylidene]-hydrazono}-thiazolidin-4-one] | 38.3 ± 4.2 µM | 42.4 ± 3.5 µM | 27.4 ± 1.9 µM | – | – | – | – | –
4 | CC(=O)c1sc(=NN=C(C)c2c(O)c3ccccc3oc2=O)n(C)c1C [Compound 4b, 3-{1-[(5-Acetyl-3,4-dimethyl-3H-thiazol-2-ylidene)-hydrazono]-ethyl}-4-hydroxy-2H-chromen-2-one] | 24.3 ± 2.7 µM | 57.1 ± 4.3 µM | 32.7 ± 3.5 µM | – | – | – | – | –
5 | CC(=NN=C1SCC(=O)N1C)c1c(O)c2ccccc2oc1=O [Compound 7b, 3-Methyl-2-{[1-(4-hydroxy-2-oxo-2H-chromen-3-yl)-ethylidene]-hydrazono}-thiazolidin-4-one] | 41.2 ± 3.9 µM | 65.7 ± 5.1 µM | 32.8 ± 3.5 µM | – | – | – | – | –
6 | CNC(=S)NN=C(C)c1c(O)c2ccccc2oc1=O [Compound 2b, 4-Methyl-1-(1-(4-hydroxy-2-oxo-2H-chromen-3-yl)ethylidene)thiosemicarbazide] | 7.2 ± 0.6 µM | 48.1 ± 3.9 µM | 13.6 ± 1.5 µM | 1.33 ± 0.074 µM | 2.96 ± 0.18 µM | 2.28 ± 0.14 µM | – | –
7 | CCOC(=O)c1sc(=NN=C(C)c2c(O)c3ccccc3oc2=O)[nH]c1C [Compound 6a, 4-Methyl-2-{[1-(4-hydroxy-2-oxo-2H-chromen-3-yl)-ethylidene]-hydrazono}-2,3-dihydro-thiazole-5-carboxylic acid ethyl ester] | 20.4 ± 1.9 µM | 57.2 ± 4.3 µM | 6.4 ± 0.5 µM | 0.131 ± 0.007 µM | 0.719 ± 0.04 µM | 0.184 ± 0.01 µM | increase in the early and late cellular apoptosis | cell growth arrest at S phase
8 | CCOC(=O)c1sc(=NN=C(C)c2c(O)c3ccccc3oc2=O)n(C)c1C [Compound 6b, 3,4-Dimethyl-2-{[1-(4-hydroxy-2-oxo-2H-chromen-3-yl)-ethylidene]-hydrazono}-2,3-dihydro-thiazole-5-carboxylic acid ethyl ester] | 5.9 ± 0.7 µM | 41.4 ± 2.9 µM | 11.2 ± 1.1 µM | 0.361 ± 0.02 µM | 1.45 ± 0.08 µM | 0.563 ± 0.03 µM | – | –
9 | CCn1c(C)c(N=Nc2ccc(C)cc2)sc1=NN=C(C)c1c(O)c2ccccc2oc1=O [Compound 9f, 3-{1-[(3-Ethyl-4-methyl-5-(4-tolyl)azo-3H-thiazol-2-ylidene)-hydrazono]-ethyl}-4-hydroxy-2H-chromen-2-one] | 40.1 ± 4.7 µM | 82.1 ± 6.1 µM | 17.8 ± 1.1 µM | – | – | – | – | –
10 | CCn1c(C)c(C(C)=O)sc1=NN=C(C)c1c(O)c2ccccc2oc1=O [Compound 4c, 3-{1-[(5-Acetyl-3-ethyl-4-methyl-3H-thiazol-2-ylidene)-hydrazono]-ethyl}-4-hydroxy-2H-chromen-2-one] | 38.9 ± 3.2 µM | 62.5 ± 3.9 µM | 33.7 ± 3.2 µM | – | – | – | – | –
11 | CC(=NN=c1scc(-c2ccccc2)n1C)c1c(O)c2ccccc2oc1=O [Compound 5b, 3-{1-[(3-Methyl-4-phenyl-3H-thiazol-2-ylidene)-hydrazono]-ethyl}-4-hydroxy-2H-chromen-2-one] | 42.4 ± 4.1 µM | 66.4 ± 5.6 µM | 34.6 ± 2.9 µM | – | – | – | – | –
12 | CC(=O)c1sc(=NN=C(C)c2c(O)c3ccccc3oc2=O)[nH]c1C [Compound 4a, 3-{1-[(5-Acetyl-4-methyl-3H-thiazol-2-ylidene)-hydrazono]-ethyl}-4-hydroxy-2H-chromen-2-one] | 31.4 ± 3.1 µM | 48.8 ± 3.1 µM | 25.6 ± 3.1 µM | – | – | – | – | –
13 | CC(=NN=c1sc(N=Nc2ccc(C)cc2)c(C)n1C)c1c(O)c2ccccc2oc1=O [Compound 9e, 3-{1-[(3,4-Dimethyl-5-(4-tolyl)azo-3H-thiazol-2-ylidene)-hydrazono]-ethyl}-4-hydroxy-2H-chromen-2-one] | 55.2 ± 5.1 µM | 74.4 ± 5.9 µM | 23.3 ± 1.9 µM | – | – | – | – | –
14 | CC(=NN=c1[nH]c(C)c(N=Nc2ccccc2)s1)c1c(O)c2ccccc2oc1=O [Compound 9a, 3-{1-[(4-Methyl-5-phenylazo-3H-thiazol-2-ylidene)-hydrazono]-ethyl}-4-hydroxy-2H-chromen-2-one] | 33.9 ± 2.8 µM | 71.2 ± 5.1 µM | 33.4 ± 2.8 µM | – | – | – | – | –
15 | COc1cccc2c1C(=O)c1c(O)c3c(c(O)c1C2=O)C[C@@](O)(C(=O)CO)C[C@@H]3O[C@H]1C[C@H](N)[C@H](O)[C@H](C)O1 [Doxorubicin, reference compound] | 21.8 ± 2.9 µM | 63.2 ± 5.8 µM | 16.7 ± 1.5 µM | – | – | – | – | –
16 | CCOC(=O)c1sc(=NN=C(C)c2c(O)c3ccccc3oc2=O)n(CC)c1C [Compound 6c, 3-Ethyl-4-methyl-2-{[1-(4-hydroxy-2-oxo-2H-chromen-3-yl)-ethylidene]-hydrazono}-2,3-dihydro-thiazole-5-carboxylic acid ethyl ester] | 24.7 ± 1.6 µM | 45.1 ± 4.1 µM | 20.7 ± 2.1 µM | – | – | – | – | –
17 | CCN1C(=O)C(C)SC1=NN=C(C)c1c(O)c2ccccc2oc1=O (centres unmarked) [Compound 8c, 3-Ethyl-5-methyl-2-{[1-(4-hydroxy-2-oxo-2H-chromen-3-yl)-ethylidene]-hydrazono}-thiazolidin-4-one] | 44.9 ± 4.3 µM | 80.2 ± 5.9 µM | 7.4 ± 0.9 µM | – | – | – | – | –
18 | CCn1c(C)c(N=Nc2ccccc2)sc1=NN=C(C)c1c(O)c2ccccc2oc1=O [Compound 9c, 3-{1-[(3-Ethyl-4-methyl-5-phenylazo-3H-thiazol-2-ylidene)-hydrazono]-ethyl}-4-hydroxy-2H-chromen-2-one] | 47.2 ± 4.5 µM | 60.9 ± 4.8 µM | 32.8 ± 2.8 µM | – | – | – | – | –
19 | CCn1c(C)csc1=NN=C(C)c1c(O)c2ccccc2oc1=O [Compound 3c, 3-{1-[(3-Ethyl-4-methyl-3H-thiazol-2-ylidene)-hydrazono]-ethyl}-4-hydroxy-2H-chromen-2-one] | 36.3 ± 3.5 µM | 68.2 ± 5.6 µM | 36.5 ± 4.2 µM | – | – | – | – | –
20 | CC(=NN=c1sc(N=Nc2ccccc2)c(C)n1C)c1c(O)c2ccccc2oc1=O [Compound 9b, 3-{1-[(3,4-Dimethyl-5-phenylazo-3H-thiazol-2-ylidene)-hydrazono]-ethyl}-4-hydroxy-2H-chromen-2-one] | 37.9 ± 2.5 µM | 64.1 ± 5.5 µM | 32.3 ± 3.5 µM | – | – | – | – | –
21 | CC(=NN=C1SC(C)C(=O)N1C)c1c(O)c2ccccc2oc1=O (centres unmarked) [Compound 8b, 3,5-Dimethyl-2-{[1-(4-hydroxy-2-oxo-2H-chromen-3-yl)-ethylidene]-hydrazono}-thiazolidin-4-one] | 44.8 ± 4.5 µM | 67.2 ± 4.9 µM | 26.1 ± 3.5 µM | – | – | – | – | –
22 | CC(=NN=c1[nH]c(C)cs1)c1c(O)c2ccccc2oc1=O [Compound 3a, 3-{1-[(4-Methyl-3H-thiazol-2-ylidene)-hydrazono]-ethyl}-4-hydroxy-2H-chromen-2-one] | 32.6 ± 3.1 µM | 42.5 ± 4.1 µM | 34.5 ± 3.6 µM | – | – | – | – | –
